Assays:
Assay type in all cases: functional
[1] = tested on: CCRF-CEM; assay: Growth inhibition of human CCRF-CEM cells incubated for 48 hrs by sulforhodamine B assay
Procedure, shortened: (§1)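 NCI-60 screen. Compounds were dosed at five concentrations spanning 10^-4 to 10^-8 M for 48 h at 37 °C. Cells were TCA-fixed, stained with 0.4% SRB and read at 515 nm against time-zero and vehicle controls. GI50 is the concentration giving a 50% reduction in net protein increase.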

[2] = tested on: HL-60(TB); assay: Growth inhibition of human HL-60(TB) cells incubated for 48 hrs by sulforhodamine B assay; conditions: HL-60, 48 h
Procedure, shortened: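 Performed at NCI's 60-line screen. Cells grown in RPMI with 5% FBS and 2 mM L-glutamine, plated 5,000–40,000 cells/well and incubated 24 h at 37 °C before compound addition. DMSO stocks were diluted in medium with gentamicin, and five concentrations spanning 10^-4 to 10^-8 M were tested. Exposure was 48 h. Cells were fixed with TCA, stained with SRB, and read at 515 nm. GI50 taken from log dose-response curves as 50% reduction in net protein increase versus control.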

[3] = tested on: K562; assay: Growth inhibition of human K562 cells incubated for 48 hrs by sulforhodamine B assay; conditions: K562, 48 h; procedure, shortened: as §1
[4] = tested on: MOLT-4; assay: Growth inhibition of human MOLT4 cells incubated for 48 hrs by sulforhodamine B assay; conditions: MOLT-4, 48 h; procedure, shortened: as §1
[5] = tested on: RPMI-8226; assay: Growth inhibition of human RPMI8226 cells incubated for 48 hrs by sulforhodamine B assay; conditions: RPMI-8226, 48 h; procedure, shortened: as §1
[6] = tested on: A549; assay: Growth inhibition of human A549/ATCC cells incubated for 48 hrs by sulforhodamine B assay; conditions: A549, 48 h; procedure, shortened: as §1
[7] = tested on: HOP-92; assay: Growth inhibition of human HOP92 cells incubated for 48 hrs by sulforhodamine B assay; conditions: HOP-92, 48 h; procedure, shortened: as §1
[8] = tested on: NCI-H226; assay: Growth inhibition of human NCI-H226 cells incubated for 48 hrs by sulforhodamine B assay; conditions: NCI-H226, 48 h; procedure, shortened: as §1
[9] = tested on: NCI-H23; assay: Growth inhibition of human NCI-H23 cells incubated for 48 hrs by sulforhodamine B assay; conditions: NCI-H23, 48 h; procedure, shortened: as §1
[10] = tested on: NCI-H322M; assay: Growth inhibition of human NCI-H322M cells incubated for 48 hrs by sulforhodamine B assay; procedure, shortened: as §1
[11] = tested on: NCI-H460; assay: Growth inhibition of human NCI-H460 cells incubated for 48 hrs by sulforhodamine B assay; conditions: NCI-H460, 48 h; procedure, shortened: as §1
[12] = tested on: HCC 2998; assay: Growth inhibition of human HCC2998 cells incubated for 48 hrs by sulforhodamine B assay; conditions: HCC 2998, 48 h; procedure, shortened: as §1
[13] = tested on: HCT-116; assay: Growth inhibition of human HCT116 cells incubated for 48 hrs by sulforhodamine B assay; conditions: HCT-116, 48 h; procedure, shortened: as §1
[14] = tested on: HCT-15; assay: Growth inhibition of human HCT15 cells incubated for 48 hrs by sulforhodamine B assay; conditions: HCT-15, 48 h; procedure, shortened: as §1
[15] = tested on: HT-29; assay: Growth inhibition of human HT-29 cells incubated for 48 hrs by sulforhodamine B assay; conditions: HT-29, 48 h; procedure, shortened: as §1
[16] = tested on: KM12; assay: Growth inhibition of human KM12 cells incubated for 48 hrs by sulforhodamine B assay; conditions: KM12, 48 h; procedure, shortened: as §1
[17] = tested on: SW-620; assay: Growth inhibition of human SW620 cells incubated for 48 hrs by sulforhodamine B assay; conditions: SW-620, 48 h
Procedure, shortened: (§2)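 NCI-60 screen run at NCI. Cells grown in RPMI medium with 5% FBS and 2 mM L-glutamine, plated at 5,000–40,000 cells/well, and preincubated 24 h at 37 °C. Time-zero plates were TCA-fixed. Compounds came from DMSO stocks and were tested at five concentrations from 10^-4 to 10^-8 M for 48 h. Cells were then TCA-fixed, stained with 0.4% SRB, and OD read at 515 nm. GI50 is the concentration giving a 50% reduction in net protein increase versus control.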

[18] = tested on: SF-268; assay: Growth inhibition of human SF268 cells incubated for 48 hrs by sulforhodamine B assay; conditions: SF-268, 48 h; procedure, shortened: as §1
[19] = tested on: SF-295; assay: Growth inhibition of human SF295 cells incubated for 48 hrs by sulforhodamine B assay; conditions: SF-295, 48 h; procedure, shortened: as §1
[20] = tested on: SF-539; assay: Growth inhibition of human SF539 cells incubated for 48 hrs by sulforhodamine B assay; conditions: SF-539, 48 h; procedure, shortened: as §1
[21] = tested on: SNB-19; assay: Growth inhibition of human SNB19 cells incubated for 48 hrs by sulforhodamine B assay; conditions: SNB-19, 48 h; procedure, shortened: as §2
[22] = tested on: U-251; assay: Growth inhibition of human U251 cells incubated for 48 hrs by sulforhodamine B assay; conditions: U-251, 48 h; procedure, shortened: as §2
[23] = tested on: LOX IMVI; assay: Growth inhibition of human LOXIMVI cells incubated for 48 hrs by sulforhodamine B assay; procedure, shortened: as §1
[24] = tested on: Malme-3M; assay: Growth inhibition of human MALME-3M cells incubated for 48 hrs by sulforhodamine B assay; procedure, shortened: as §1
[25] = tested on: SK-MEL-28; assay: Growth inhibition of human SK-MEL-28 cells incubated for 48 hrs by sulforhodamine B assay; conditions: SK-MEL-28, 48 h; procedure, shortened: as §1
[26] = tested on: UACC-257; assay: Growth inhibition of human UACC257 cells incubated for 48 hrs by sulforhodamine B assay; conditions: UACC-257, 48 h; procedure, shortened: as §2
[27] = tested on: UACC-62; assay: Growth inhibition of human UACC62 cells incubated for 48 hrs by sulforhodamine B assay; conditions: UACC-62, 48 h; procedure, shortened: as §2
[28] = tested on: OVCAR-5; assay: Growth inhibition of human OVCAR5 cells incubated for 48 hrs by sulforhodamine B assay; conditions: OVCAR-5, 48 h; procedure, shortened: as §1
[29] = tested on: OVCAR-8; assay: Growth inhibition of human OVCAR8 cells incubated for 48 hrs by sulforhodamine B assay; conditions: OVCAR-8, 48 h; procedure, shortened: as §1
[30] = tested on: NCI/ADR-RES; assay: Growth inhibition of human NCI/ADR-RES cells incubated for 48 hrs by sulforhodamine B assay; procedure, shortened: as §1
[31] = tested on: SK-OV-3; assay: Growth inhibition of human SKOV3 cells incubated for 48 hrs by sulforhodamine B assay; conditions: SK-OV-3, 48 h; procedure, shortened: as §1
[32] = tested on: A498; assay: Growth inhibition of human A498 cells incubated for 48 hrs by sulforhodamine B assay; conditions: A498, 48 h; procedure, shortened: as §1
[33] = tested on: RXF 393; assay: Growth inhibition of human RXF393 cells incubated for 48 hrs by sulforhodamine B assay; conditions: RXF 393, 48 h; procedure, shortened: as §1
[34] = tested on: SN12C; assay: Growth inhibition of human SN12C cells incubated for 48 hrs by sulforhodamine B assay; procedure, shortened: as §1
[35] = tested on: UO-31; assay: Growth inhibition of human UO31 cells incubated for 48 hrs by sulforhodamine B assay; conditions: UO-31, 48 h; procedure, shortened: as §2
[36] = tested on: MCF7; assay: Growth inhibition of human MCF7 cells incubated for 48 hrs by sulforhodamine B assay; conditions: MCF7, 48 h; procedure, shortened: as §1
[37] = Cytotoxicity against human M9-ENL1 cells assessed as reduction in cell viability by trypan blue staining-based assay
Procedure, shortened: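 M9-ENL1 AML cells (MLL-ENL-transduced human blood cells) plated at 10^6 cells/mL in alpha-MEM with 5% human plasma, 20% FBS, SCF, IL-3, IL-7 and FLT3. Drug diluted from DMSO stock into PBS, final DMSO ≤0.5%. After 24 h exposure, dead cells assessed by trypan blue and by flow cytometry (Annexin V/PI or Annexin V/7-AAD). Viability normalized to vehicle; EC50 from dose-response curves; triplicate.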

| SMILES | GI50 [1] [nM] | GI50 [2] [nM] | GI50 [3] [nM] | GI50 [4] [nM] | GI50 [5] [nM] | GI50 [6] [nM] | GI50 [7] [nM] | GI50 [8] [nM] | GI50 [9] [nM] | GI50 [10] [nM] | GI50 [11] [nM] | GI50 [12] [nM] | GI50 [13] [nM] | GI50 [14] [nM] | GI50 [15] [nM] | GI50 [16] [nM] | GI50 [17] [nM] | GI50 [18] [nM] | GI50 [19] [nM] | GI50 [20] [nM] | further results |
| --- | --- | --- | --- | --- | --- | --- | --- | --- | --- | --- | --- | --- | --- | --- | --- | --- | --- | --- | --- | --- | --- |
| C=C1C(=O)O[C@@H]2[C@H]3O[C@]3(C)CC/C=C(/COC(=O)CCCc3c[nH]c4ccccc34)CC[C@@H]12 | 750 | 1630 | 2600 | 1530 | 2310 | 5470 | 1680 | 2040 | 1720 | 13800 | 4540 | 1790 | 960 | 1610 | 1710 | 1890 | 1840 | 1690 | 5690 | 1630 | GI50 [21]: 2590 nM; GI50 [22]: 1950 nM; GI50 [23]: 1550 nM; GI50 [24]: 1790 nM; GI50 [25]: 1700 nM; GI50 [26]: 2030 nM; GI50 [27]: 1840 nM; GI50 [28]: 1890 nM; GI50 [29]: 3380 nM; GI50 [30]: 2900 nM; GI50 [31]: 17300 nM; GI50 [32]: 11900 nM; GI50 [33]: 1460 nM; GI50 [34]: 1900 nM; GI50 [35]: 1410 nM; GI50 [36]: 1420 nM; EC50 [37]: 2000 nM |
| C=C1C(=O)O[C@@H]2[C@H]3O[C@]3(C)CC/C=C(/COC(=O)/C=C/c3c[nH]c4ccccc34)CC[C@@H]12 | 70 | 250 | 270 | 300 | 30 | 1270 | 150 | 230 | 1250 | 1730 | 1010 | 270 | 180 | 180 | 190 | 400 | 180 | 220 | 1620 | 260 | GI50 [21]: 640 nM; GI50 [22]: 210 nM; GI50 [23]: 50 nM; GI50 [24]: 280 nM; GI50 [25]: 330 nM; GI50 [26]: 350 nM; GI50 [27]: 170 nM; GI50 [28]: 310 nM; GI50 [29]: 190 nM; GI50 [30]: 350 nM; GI50 [31]: 1880 nM; GI50 [32]: 270 nM; GI50 [33]: 170 nM; GI50 [34]: 190 nM; GI50 [35]: 150 nM; GI50 [36]: 220 nM; EC50 [37]: 700 nM |
| C=C1C(=O)O[C@@H]2[C@H]3O[C@]3(C)CC/C=C(/COC(=O)c3cc4cc(OC)ccc4[nH]3)CC[C@@H]12 | 340 | 320 | 560 | 1320 | 500 | 1660 | 440 | 1570 | 1490 | 1880 | 1830 | 1540 | 420 | 320 | 350 | 1540 | 640 | 1660 | 2420 | 1020 | GI50 [21]: 1570 nM; GI50 [22]: 1600 nM; GI50 [23]: 300 nM; GI50 [24]: 1610 nM; GI50 [25]: 1230 nM; GI50 [26]: 1610 nM; GI50 [27]: 1380 nM; GI50 [28]: 1770 nM; GI50 [29]: 1580 nM; GI50 [30]: 1680 nM; GI50 [31]: 4900 nM; GI50 [32]: 1630 nM; GI50 [33]: 1140 nM; GI50 [34]: 1770 nM; GI50 [35]: 1120 nM; GI50 [36]: 340 nM; EC50 [37]: 1800 nM |
